Measurements published in ChEMBL document CHEMBL3853316 (J Med Chem, 2016).

Experiments:
[1] = Half life in human liver microsomes; type: ADME
[2] = Half life in dog liver microsomes; type: ADME, Canis lupus familiaris
[3] = Half life in rat liver microsomes; type: ADME
[4] = Oral bioavailability in dog at 1 mg/kg; type: ADME, organism-based, Canis lupus familiaris; settings: in vivo
In short: (§1)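 Dogs (n = 3) were dosed at 0.2 mg/kg iv and 1.0 mg/kg po for pharmacokinetic parameters.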

[5] = Dissociation constant, pKa of the compound in methanol/water by spectrophotometric titration method; type: physicochemical
[6] = Clearance in dog at 0.2 mg/kg, iv and 1 mg/kg, po; type: ADME, organism-based, Canis lupus familiaris; settings: in vivo; in short: as §1
[7] = Volume of distribution at steady state in dog at 0.2 mg/kg, iv and 1 mg/kg, po; type: ADME, organism-based, Canis lupus familiaris; settings: in vivo, read-out: Vdss; in short: as §1
[8] = Half life in dog at 0.2 mg/kg, iv and 1 mg/kg, po; type: ADME, organism-based, Canis lupus familiaris; settings: in vivo; in short: as §1

Cc1cc2ccc1[C@@H](C)COC(=O)Nc1ccc(OC(F)(F)F)c(c1)CN(C)C(=O)[C@@H]2Nc1ccc2c(N)nccc2c1
half-life [1]: 130 min | half-life [2]: 140 min | half-life [3]: 37 min | bioavailability [4]: 22%

Cc1cc2ccc1[C@@H](C)COC(=O)Nc1ccc(S(=O)(=O)C3CC3)c(c1)CN(C)C(=O)[C@@H]2Nc1ccc2c(N)nccc2c1
half-life [1]: > 120 min | half-life [2]: 110 min | half-life [3]: 12 min | bioavailability [4]: 1% | pKa [5]: 8.7

Cc1cc2ccc1[C@@H](C)COC(=O)Nc1ccc(S(=O)(=O)C3CC3)c(c1)CN(C)C(=O)[C@@H]2Nc1cc2ccnc(N)c2cc1F
half-life [1]: 95 min | half-life [2]: 7 min | half-life [3]: 10 min | bioavailability [4]: < 1% | clearance [6]: 11 mL/min/kg | Vd [7]: 4 L/kg | half-life [8]: 360 min

Cc1cc2ccc1[C@@H](C)COC(=O)Nc1ccc(S(=O)(=O)C3CC3)c(c1)CN(C)C(=O)[C@@H]2Nc1cc(F)c2c(N)nccc2c1
half-life [1]: 120 min | half-life [2]: 39 min | half-life [3]: 3.3 min | bioavailability [4]: 24% | pKa [5]: 8 | clearance [6]: 13 mL/min/kg | Vd [7]: 8 L/kg | half-life [8]: 480 min

Cc1cc2ccc1[C@@H](C)COC(=O)Nc1ccc(S(=O)(=O)C3CC3)c(c1)CN(C)C(=O)[C@@H]2Nc1ccc2c(N)ncc(F)c2c1
half-life [1]: 45 min | half-life [2]: 26 min | half-life [3]: 1.9 min | bioavailability [4]: 40% | pKa [5]: 7.1 | clearance [6]: 8 mL/min/kg | Vd [7]: 5 L/kg | half-life [8]: 480 min
